Measurements: ChEMBL document CHEMBL1275417, “Biological activities of novel gyrase inhibitors of the aminocoumarin class” (Antimicrob Agents Chemother, 2008)
Converted amounts (≈) assume the structure as drawn. The source made the active and inactive calls. No cut-off for these calls is given here.

Tests used:
[1] = target: DNA gyrase (Escherichia coli); test: Inhibition of Escherichia coli JM109 DNA gyrase assessed as DNA triple helix formation by supercoiling assay
[2] = target: DNA gyrase subunit A (Escherichia coli K-12) (UniProt P0AES4); test: Inhibition of Escherichia coli K-12 DNA gyrase A expressed in Escherichia coli DC2 assessed as compound concentration required for => 4-fold induction of luxCDABE operon by reported gene assay
Method in brief: (§1)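 E. coli DC2 carrying a gyrA or sulA promoter–luxCDABE (Photorhabdus) fusion plasmid. Grown overnight at 37°C in LB with 2 μg/ml tetracycline, then diluted 1:100 in LB without tetracycline and precultured 1.5 h at 37°C. Compounds were added from DMSO stocks to 1% final DMSO and incubated 5 h at 37°C. Bioluminescence was divided by A595, and induction factor is the treated/untreated ratio. The value is the lowest test concentration giving ≥4-fold induction.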

DNA gyrase subunit B = DNA gyrase subunit B (Escherichia coli, UniProt P0AES6); test: Inhibition of Escherichia coli JM109 DNA gyrase subunit B assessed as ATP hydrolysis by ATPase assay
[3] = target: T1, Cell division inhibitor SulA (Escherichia coli K-12) (UniProt P0AFZ5); test: Inhibition of Escherichia coli K-12 DNA sulA expressed in Escherichia coli DC2 assessed as compound concentration required for => 4-fold induction of luxCDABE operon by reported gene assay
T1 sequence (whole entry): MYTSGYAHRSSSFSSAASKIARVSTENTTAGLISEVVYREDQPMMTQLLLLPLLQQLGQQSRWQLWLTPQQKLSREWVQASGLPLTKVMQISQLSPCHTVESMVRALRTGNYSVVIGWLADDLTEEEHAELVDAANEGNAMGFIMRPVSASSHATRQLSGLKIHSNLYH
Method in brief: as §1

Pseudomonas aeruginosa [4] = test: Antibacterial activity against Pseudomonas aeruginosa K799/61 by broth microdilution method; format: functional
Streptococcus pneumoniae [5] = test: Antibacterial activity against Streptococcus pneumoniae ATCC 49619 by broth microdilution method; format: functional
Staphylococcus aureus [6] = test: Antibacterial activity against Staphylococcus aureus 80CR5 by broth microdilution method; format: functional
Pseudomonas aeruginosa [7] = test: Antibacterial activity against Pseudomonas aeruginosa ATCC 27853 by broth microdilution method; format: functional
Enterococcus faecalis = test: Antibacterial activity against Enterococcus faecalis ATCC 29212 by broth microdilution method; format: functional
Pseudomonas aeruginosa [8] = test: Antibacterial activity against Pseudomonas aeruginosa K799/WT by broth microdilution method; format: functional
Staphylococcus aureus [9] = test: Antibacterial activity against Staphylococcus aureus ATCC 29213 by broth microdilution method; format: functional
Streptococcus pneumoniae [10] = test: Antibacterial activity against Streptococcus pneumoniae SL336-T by broth microdilution method; format: functional
Enterococcus faecium = test: Antibacterial activity against Enterococcus faecium ATCC 19434 by broth microdilution method; format: functional
Klebsiella pneumoniae = test: Antibacterial activity against Klebsiella pneumoniae ATCC 27736 by broth microdilution method; format: functional
Staphylococcus aureus [11] = test: Antibacterial activity against Staphylococcus aureus ATCC 43300 by broth microdilution method; format: functional
Escherichia coli [12] = test: Antibacterial activity against Escherichia coli DC2 by broth microdilution method; format: functional
Escherichia coli [13] = test: Antibacterial activity against Escherichia coli UB1005 by broth microdilution method; format: functional
Streptococcus pneumoniae [14] = test: Antibacterial activity against Streptococcus pneumoniae TUPELO by broth microdilution method; format: functional
Escherichia coli [15] = test: Antibacterial activity against Escherichia coli ATCC 25922 by broth microdilution method; format: functional

SMILES | IC50 [1] [nM] | Activity [2] | IC50 (DNA gyrase subunit B) [nM] | Activity [3] | also measured
COc1cc(C(=O)Nc2c(O)c3ccc(O[C@@H]4OC(C)(C)[C@H](OC)[C@@H](OC(=O)c5ccc(C)[nH]5)[C@H]4O)cc3oc2=O)ccc1O | 75 | 25 µM | 185 | 25 µM | –
CO[C@@H]1[C@@H](O)[C@@H](OC(=O)c2ccc(C)[nH]2)[C@H](Oc2ccc3c(O)c(NC(=O)c4ccc(N)c(C)c4)c(=O)oc3c2C)OC1(C)C | 190 | > 100 µM | 784 | 100 µM | –
CO[C@@H]1[C@@H](O)[C@@H](OC(=O)c2ccc(C)[nH]2)[C@H](Oc2ccc3c(O)c(NC(=O)c4ccccc4)c(=O)oc3c2Cl)OC1(C)C | 110 | > 100 µM | 297 | 50 µM | –
C=CCc1cc(C(=O)Nc2c(O)c3ccc(O[C@@H]4OC(C)(C)[C@H](OC)[C@@H](O)[C@H]4OC(=O)c4ccc(C)[nH]4)c(C)c3oc2=O)ccc1O | 460 | inactive | 2790 | 100 µM | –
CO[C@@H]1[C@@H](O)[C@@H](OC(=O)c2ccc(C)[nH]2)[C@H](Oc2ccc3c(O)c(NC(=O)c4cc(C)c(O)c(C)c4)c(=O)oc3c2Cl)OC1(C)C | 320 | 100 µM | 376 | 100 µM | –
CCCc1cc(C(=O)Nc2c(O)c3ccc(O[C@@H]4OC(C)(C)[C@H](OC)[C@@H](O)[C@H]4OC(=O)c4ccc(C)[nH]4)c(C)c3oc2=O)ccc1O | 140 | 25 µM | 758 | 100 µM | –
CO[C@@H]1[C@@H](O)[C@@H](OC(=O)c2ccc(C)[nH]2)[C@H](Oc2ccc3c(O)c(NC(=O)c4ccc(SC)cc4)c(=O)oc3c2Cl)OC1(C)C | – | inactive | 280 | 12.5 µM | –
CO[C@@H]1[C@@H](OC(N)=O)[C@@H](O)[C@H](Oc2ccc3c(O)c(NC(=O)c4ccc(O)c(CC=C(C)C)c4)c(=O)oc3c2C)OC1(C)C [NOVOBIOCIN] | – | 3.1 µM | – | 6.3 µM | MIC (Pseudomonas aeruginosa [4]): 1 µg/mL (≈ 1.63 µM); MIC (Streptococcus pneumoniae [5]): 1 µg/mL (≈ 1.63 µM); MIC (Staphylococcus aureus [6]): > 32 µg/mL; MIC (Pseudomonas aeruginosa [7]): > 32 µg/mL; MIC (Enterococcus faecalis): > 32 µg/mL; MIC (Pseudomonas aeruginosa [8]): > 32 µg/mL; MIC (Staphylococcus aureus [9]): 0.25 µg/mL (≈ 0.408 µM); MIC (Streptococcus pneumoniae [10]): 2 µg/mL (≈ 3.26 µM); MIC (Enterococcus faecium): > 32 µg/mL; MIC (Klebsiella pneumoniae): > 32 µg/mL; MIC (Staphylococcus aureus [11]): 0.25 µg/mL (≈ 0.408 µM); MIC (Escherichia coli [12]): 4 µg/mL (≈ 6.53 µM); MIC (Escherichia coli [13]): > 32 µg/mL; MIC (Streptococcus pneumoniae [14]): 2 µg/mL (≈ 3.26 µM); MIC (Escherichia coli [15]): > 32 µg/mL
COc1cc(C(=O)Nc2c(O)c3ccc(O[C@@H]4OC(C)(C)[C@H](OC)[C@@H](O)[C@H]4OC(=O)c4ccc(C)[nH]4)c(Cl)c3oc2=O)ccc1O | 460 | inactive | 891 | 100 µM | –
CO[C@@H]1[C@@H](OC(=O)c2ccc(C)[nH]2)[C@@H](O)[C@H](Oc2ccc3c(O)c(NC(=O)/C=C/c4ccc(O)c(Cl)c4)c(=O)oc3c2)OC1(C)C | 280 | 50 µM | 276 | 50 µM | –
CO[C@@H]1[C@@H](OC(=O)c2ccc(C)[nH]2)[C@@H](O)[C@H](Oc2ccc3c(O)c(NC(=O)c4ccc(O)c(CC=C(C)C)c4)c(=O)oc3c2Cl)OC1(C)C [CHLOROBIOCIN] | – | 1.6 µM | – | < 1 µM | MIC (Pseudomonas aeruginosa [4]): ≤ 0.06 µg/mL; MIC (Streptococcus pneumoniae [5]): 0.25 µg/mL (≈ 0.359 µM); MIC (Staphylococcus aureus [6]): 4 µg/mL (≈ 5.74 µM); MIC (Pseudomonas aeruginosa [7]): 8 µg/mL (≈ 11.5 µM); MIC (Enterococcus faecalis): 4 µg/mL (≈ 5.74 µM); MIC (Pseudomonas aeruginosa [8]): 16 µg/mL (≈ 23 µM); MIC (Staphylococcus aureus [9]): ≤ 0.06 µg/mL; MIC (Streptococcus pneumoniae [10]): 1 µg/mL (≈ 1.43 µM); MIC (Enterococcus faecium): > 32 µg/mL; MIC (Klebsiella pneumoniae): 16 µg/mL (≈ 23 µM); MIC (Staphylococcus aureus [11]): ≤ 0.06 µg/mL; MIC (Escherichia coli [12]): 2 µg/mL (≈ 2.87 µM); MIC (Escherichia coli [13]): > 32 µg/mL; MIC (Streptococcus pneumoniae [14]): 1 µg/mL (≈ 1.43 µM); MIC (Escherichia coli [15]): 32 µg/mL (≈ 45.9 µM)
CO[C@@H]1[C@@H](OC(=O)c2ccc(C)[nH]2)[C@@H](O)[C@H](Oc2ccc3c(O)c(NC(=O)/C=C/c4ccccc4)c(=O)oc3c2C)OC1(C)C | – | inactive | 106 | 50 µM | –
CO[C@@H]1[C@@H](O)[C@@H](O)[C@H](Oc2ccc3c(O)c(NC(=O)c4ccccc4)c(=O)oc3c2C)OC1(C)C | – | inactive | > 10000 | inactive | –
CO[C@@H]1[C@@H](OC(=O)c2ccc(C)[nH]2)[C@@H](O)[C@H](Oc2ccc3c(O)c(NC(=O)c4ccccc4)c(=O)oc3c2C)OC1(C)C | – | 6.3 µM | 131 | 6.3 µM | –

Now from value to molecule, other results behind:

IC50 [1] [nM] | Activity [2] | IC50 (DNA gyrase subunit B) [nM] | Activity [3] | SMILES | also measured
< 5 | 3.1 µM | 72 | 3.1 µM | CO[C@@H]1[C@@H](OC(=O)c2ccc(C)[nH]2)[C@@H](O)[C@H](Oc2ccc3c(O)c(NC(=O)c4ccccc4)c(=O)oc3c2Cl)OC1(C)C | –
1200 | > 100 µM | 598 | inactive | CO[C@@H]1[C@@H](O)[C@@H](OC(=O)c2ccc(C)[nH]2)[C@H](Oc2ccc3c(O)c(NC(=O)/C=C/c4ccccc4)c(=O)oc3c2Cl)OC1(C)C | –
17 | 13 µM | 65 | 6.3 µM | CO[C@@H]1[C@@H](OC(=O)c2ccc(C)[nH]2)[C@@H](O)[C@H](Oc2ccc3c(O)c(NC(=O)c4cc(C)c(O)c(C)c4)c(=O)oc3c2Cl)OC1(C)C | MIC (Pseudomonas aeruginosa [4]): 1 µg/mL (≈ 1.52 µM); MIC (Streptococcus pneumoniae [5]): 4 µg/mL (≈ 6.09 µM); MIC (Staphylococcus aureus [6]): 32 µg/mL (≈ 48.7 µM); MIC (Pseudomonas aeruginosa [7]): > 32 µg/mL; MIC (Enterococcus faecalis): 16 µg/mL (≈ 24.4 µM); MIC (Pseudomonas aeruginosa [8]): > 32 µg/mL; MIC (Staphylococcus aureus [9]): 0.125 µg/mL (≈ 0.19 µM); MIC (Streptococcus pneumoniae [10]): 8 µg/mL (≈ 12.2 µM); MIC (Enterococcus faecium): > 32 µg/mL; MIC (Klebsiella pneumoniae): > 32 µg/mL; MIC (Staphylococcus aureus [11]): 0.25 µg/mL (≈ 0.38 µM); MIC (Escherichia coli [12]): 16 µg/mL (≈ 24.4 µM); MIC (Escherichia coli [13]): > 32 µg/mL; MIC (Streptococcus pneumoniae [14]): 8 µg/mL (≈ 12.2 µM); MIC (Escherichia coli [15]): > 32 µg/mL
34 | 1.6 µM | 116 | 3.1 µM | C=CCc1cc(C(=O)Nc2c(O)c3ccc(O[C@@H]4OC(C)(C)[C@H](OC)[C@@H](OC(=O)c5ccc(C)[nH]5)[C@H]4O)c(C)c3oc2=O)ccc1O | MIC (Pseudomonas aeruginosa [4]): 0.5 µg/mL (≈ 0.771 µM); MIC (Streptococcus pneumoniae [5]): 1 µg/mL (≈ 1.54 µM); MIC (Staphylococcus aureus [6]): 16 µg/mL (≈ 24.7 µM); MIC (Pseudomonas aeruginosa [7]): > 32 µg/mL; MIC (Enterococcus faecalis): 8 µg/mL (≈ 12.3 µM); MIC (Pseudomonas aeruginosa [8]): > 32 µg/mL; MIC (Staphylococcus aureus [9]): ≤ 0.06 µg/mL; MIC (Streptococcus pneumoniae [10]): 2 µg/mL (≈ 3.08 µM); MIC (Enterococcus faecium): > 32 µg/mL; MIC (Klebsiella pneumoniae): > 32 µg/mL; MIC (Staphylococcus aureus [11]): ≤ 0.06 µg/mL; MIC (Escherichia coli [12]): 8 µg/mL (≈ 12.3 µM); MIC (Escherichia coli [13]): > 32 µg/mL; MIC (Streptococcus pneumoniae [14]): 2 µg/mL (≈ 3.08 µM); MIC (Escherichia coli [15]): > 32 µg/mL
– | 3.1 µM | > 10000 | inactive | CCCc1cc(C(=O)Nc2c(O)c3ccc(O[C@@H]4OC(C)(C)[C@H](OC)[C@@H](O)[C@H]4O)c(C)c3oc2=O)ccc1O | –
– | inactive | > 10000 | inactive | COc1cc(C(=O)Nc2c(O)c3ccc(O[C@@H]4OC(C)(C)[C@H](OC)[C@@H](O)[C@H]4O)c(C)c3oc2=O)ccc1O | –
– | inactive | > 10000 | inactive | CO[C@@H]1[C@@H](O)[C@@H](O)[C@H](Oc2ccc3c(O)c(NC(=O)c4cc(C)c(O)c(C)c4)c(=O)oc3c2C)OC1(C)C | –
32 | 25 µM | 137 | 25 µM | CO[C@@H]1[C@@H](OC(=O)c2ccc(C)[nH]2)[C@@H](O)[C@H](Oc2ccc3c(O)c(NC(=O)/C=C/c4ccc(O)c(Cl)c4)c(=O)oc3c2Cl)OC1(C)C | –
– | inactive | > 10000 | inactive | CO[C@@H]1[C@@H](O)[C@@H](O)[C@H](Oc2ccc3c(O)c(NC(=O)/C=C/c4ccccc4)c(=O)oc3c2C)OC1(C)C | –
50 | 50 µM | 219 | 50 µM | CO[C@@H]1[C@@H](OC(=O)c2ccc(C)[nH]2)[C@@H](O)[C@H](Oc2ccc3c(O)c(NC(=O)c4ccccc4)c(=O)oc3c2)OC1(C)C | –
